Measured values published in ChEMBL document CHEMBL1144512, “Synthesis and trypanocidal activity of ent-kaurane glycosides” (2007).
Activity calls are given as the source filed them. The calls are words filed in the database; no cut-off is given here.

How the values were obtained:
Trypanosoma cruzi [1] = test: Trypanocidal activity against Trypanosoma cruzi Y blood stream trypomastigotes assessed as parasite lysis at 0.31 mM relative to control; format: functional
Summary of the method: (§1)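 Infected blood with Y-strain bloodstream trypomastigotes was exposed to compound in 1% DMSO plus TCM199 at final 0.31–5.0 mM. Tubes were incubated 24 h at 4C. An aliquot was examined microscopically and parasites counted. Activity was calculated as percent parasite reduction versus negative control (1% DMSO + TCM199). DMSO and gentian violet control tubes were run in parallel.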

Trypanosoma cruzi [2] = test: Trypanocidal activity against Trypanosoma cruzi Y blood stream trypomastigotes assessed as parasite lysis at 2.50 mM relative to control; format: functional; summary of the method: as §1
Trypanosoma cruzi [3] = test: Trypanocidal activity against blood stream Trypanosoma cruzi Y trypomastigotes assessed as parasite lysis at 5 mM relative to control; format: functional; summary of the method: as §1
Trypanosoma cruzi [4] = test: Trypanocidal activity against Trypanosoma cruzi Y blood stream trypomastigotes assessed as parasite lysis at 0.63 mM relative to control; format: functional; summary of the method: as §1
Trypanosoma cruzi [5] = test: Trypanocidal activity in Swiss albino mouse inoculated with Trypanosoma cruzi Y blood trypomastigotes assessed as parasitaemia reduction administered after 7th day of inoculation at 250 mg/kg, po after 4 hrs relative to control; format: functional; design: scale not given: the % may be the effect or the level left
Summary of the method: (§2)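 Male Swiss albino mice (18–20 g, 30 days old) were infected ip with 5×10^4 Y-strain blood trypomastigotes. At peak parasitaemia (day 7), a single oral 250 mg/kg dose in DMSO 0.1 mL plus LIT 0.9 mL was given. Circulating parasites were counted microscopically before and 4 and 6 h after dosing. Percent reduction was taken versus pre-treatment count, with three mice per group, mean ± SD, and Split-Plot test.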

Trypanosoma cruzi [6] = test: Trypanocidal activity in Swiss albino mouse inoculated with Trypanosoma cruzi Y blood trypomastigotes assessed as parasitaemia reduction administered after 7th day of inoculation at 250 mg/kg, po after 6 hrs relative to control; format: functional; design: scale not given: the % may be the effect or the level left; summary of the method: as §2
Trypanosoma cruzi [7] = test: Trypanocidal activity against Trypanosoma cruzi Y blood stream trypomastigotes assessed as parasite lysis at 1.25 mM relative to control; format: functional; summary of the method: as §1
Blood [8] = test: Induction of total haemolysis in Albino mouse blood infected with Trypanosoma cruzi Y at 1.25 mM; format: functional, tissue-based
Summary of the method: (§3)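 Erythrocyte lysis was scored in the in vitro trypomastigote tubes as partial or total haemolysis. Infected blood (0.2 mL) was mixed with compound in 1% DMSO plus TCM199 at final 0.31, 0.63, 1.25, 2.50 and 5.0 mM. Tubes were incubated 24 h at 4C and examined microscopically.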

Blood [9] = test: Induction of total haemolysis in Albino mouse blood infected with Trypanosoma cruzi Y at 5 mM; format: functional, tissue-based; summary of the method: as §3
Blood [10] = test: Induction of total haemolysis in Albino mouse blood infected with Trypanosoma cruzi Y at 2.5 mM; format: functional, tissue-based; summary of the method: as §3

COC(=O)[C@]1(C)CCC[C@@]2(C)C3CC[C@@H]4C[C@@]3(CCC21)C[C@@H]4CO (stereo partly specified)
Activity (Trypanosoma cruzi [1]): 45% | Activity (Trypanosoma cruzi [2]): 100% | Activity (Trypanosoma cruzi [3]): 100% | Activity (Trypanosoma cruzi [4]): 94%

O=C(Cn1ccnc1[N+](=O)[O-])NCc1ccccc1 [BENZNIDAZOLE]
Activity (Trypanosoma cruzi [5]): 91.7% | Activity (Trypanosoma cruzi [6]): 92.6%

C=C1C[C@@]23CC[C@@H]4[C@](C)(CO)CCC[C@@]4(C)[C@@H]2CC[C@H]1C3
Activity (Trypanosoma cruzi [2]): 72% | Activity (Trypanosoma cruzi [7]): 66% | Activity (Trypanosoma cruzi [3]): 100%

CN(C)c1ccc(C(=C2C=CC(=[N+](C)C)C=C2)c2ccc(N(C)C)cc2)cc1.[Cl-] [GENTIAN VIOLET]
Activity (Trypanosoma cruzi [1]): 67% | Activity (Trypanosoma cruzi [2]): 100% | Activity (Trypanosoma cruzi [7]): 100% | Activity (Trypanosoma cruzi [4]): 100%

C=C1C[C@@]23CC[C@H]4[C@@](C)(CCC[C@@]4(C)C(=O)O)[C@@H]2CC[C@@H]1C3 [KAURENOIC ACID]
Activity (Trypanosoma cruzi [1]): 0% | Activity (Blood [8]): Active | Activity (Trypanosoma cruzi [2]): 100% | Activity (Trypanosoma cruzi [7]): 100% | Activity (Trypanosoma cruzi [3]): 100% | Activity (Trypanosoma cruzi [4]): 90% | Activity (Blood [9]): Active | Activity (Blood [10]): Active

C=C1C[C@@]23CCC4[C@@](C)(CCC[C@@]4(C)C(=O)OC)C2CC[C@@H]1C3 (stereo partly specified)
Activity (Trypanosoma cruzi [1]): 45% | Activity (Trypanosoma cruzi [5]): 56.5% | Activity (Trypanosoma cruzi [2]): 100% | Activity (Trypanosoma cruzi [7]): 88% | Activity (Trypanosoma cruzi [6]): 51.5% | Activity (Trypanosoma cruzi [3]): 100% | Activity (Trypanosoma cruzi [4]): 48%

C=C1C[C@@]23CCC4[C@](C)(CO[C@@H]5O[C@@H](CO)[C@H](O)[C@@H](O)[C@@H]5OC(C)=O)CCC[C@@]4(C)C2CC[C@@H]1C3 (stereo partly specified)
Activity (Trypanosoma cruzi [2]): 0% | Activity (Trypanosoma cruzi [7]): 0% | Activity (Trypanosoma cruzi [3]): 56%
